Active and inactive are the calls of the source. No cut-off for these calls is given here.
Assays:
[1] = molecular target: T1, Poly [ADP-ribose] polymerase 2 (Homo sapiens, UniProt Q9UGN5); assay: Inhibition of PARP2 at 1 uM
[2] = molecular target: T2, Poly [ADP-ribose] polymerase 1 (Homo sapiens, UniProt P09874); assay: Inhibition of human PARP1 at 1 uM by scintillation proximity assay
[3] = molecular target: T2, Poly [ADP-ribose] polymerase 1; assay: Inhibition of human PARP1 by scintillation proximity assay
[4] = molecular target: T2, Poly [ADP-ribose] polymerase 1; assay: Inhibition of PARP1 in human HeLa cells assessed as inhibition of hydrogen peroxide-induced poly(ADP-ribosyl)ation; type: cell-based
[5] = molecular target: Protein mono-ADP-ribosyltransferase PARP4 (Homo sapiens, UniProt Q9UKK3); assay: Inhibition of VPARP
[6] = molecular target: Voltage-gated inwardly rectifying potassium channel KCNH2 (Homo sapiens, UniProt Q12809); assay: Binding affinity to potassium channel IKr at 10 uM
[7] = Oral bioavailability in rat at 3 mg/kg; type: ADME, organism-based; conditions: in vivo
How it was run: (§1)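 Rats received the compound both intravenously and orally, each at 3 mg/kg. Reported PK parameters are half-life (h), volume of distribution (L/kg), clearance (ml/min/kg), oral bioavailability (%F) and oral AUC (μM h).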

[8] = Intrinsic clearance in rat liver microsomes; type: ADME, Microsome
[9] = AUC in rat at 3 mg/kg, po; type: ADME, organism-based; set-up: dose 3 mg/kg, route oral; conditions: plasma; how it was run: as §1
Rattus norvegicus = assay: Volume of distribution in rat at 3 mg/kg, iv and po; type: ADME, organism-based; set-up: dose 3 mg/kg, route oral; conditions: in vivo; how it was run: as §1
[10] = molecular target: T3, Protein mono-ADP-ribosyltransferase PARP3 (Homo sapiens, UniProt Q9Y6F1); assay: Inhibition of PARP3
T3 sequence (Q9Y6F1 whole entry): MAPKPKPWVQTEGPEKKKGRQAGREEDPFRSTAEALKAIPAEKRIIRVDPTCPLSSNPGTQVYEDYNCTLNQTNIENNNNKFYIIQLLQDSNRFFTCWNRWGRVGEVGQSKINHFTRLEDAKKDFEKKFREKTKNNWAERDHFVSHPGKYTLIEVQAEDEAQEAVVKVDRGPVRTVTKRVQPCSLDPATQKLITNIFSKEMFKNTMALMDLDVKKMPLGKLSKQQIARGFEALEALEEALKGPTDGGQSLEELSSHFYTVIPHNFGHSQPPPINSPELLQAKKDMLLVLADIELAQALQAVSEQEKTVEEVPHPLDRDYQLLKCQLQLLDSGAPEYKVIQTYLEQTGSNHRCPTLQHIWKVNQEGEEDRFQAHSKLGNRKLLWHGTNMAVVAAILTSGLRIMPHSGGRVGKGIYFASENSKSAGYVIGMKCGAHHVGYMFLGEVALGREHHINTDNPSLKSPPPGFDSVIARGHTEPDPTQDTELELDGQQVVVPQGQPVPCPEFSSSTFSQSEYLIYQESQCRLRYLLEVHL

[11] = molecular target: T1, Poly [ADP-ribose] polymerase 2; assay: Inhibition of PARP2
[12] = molecular target: T4, Poly [ADP-ribose] polymerase tankyrase-1 (Homo sapiens, UniProt O95271); assay: Inhibition of Tankyrase 1
T4 sequence (O95271 whole entry): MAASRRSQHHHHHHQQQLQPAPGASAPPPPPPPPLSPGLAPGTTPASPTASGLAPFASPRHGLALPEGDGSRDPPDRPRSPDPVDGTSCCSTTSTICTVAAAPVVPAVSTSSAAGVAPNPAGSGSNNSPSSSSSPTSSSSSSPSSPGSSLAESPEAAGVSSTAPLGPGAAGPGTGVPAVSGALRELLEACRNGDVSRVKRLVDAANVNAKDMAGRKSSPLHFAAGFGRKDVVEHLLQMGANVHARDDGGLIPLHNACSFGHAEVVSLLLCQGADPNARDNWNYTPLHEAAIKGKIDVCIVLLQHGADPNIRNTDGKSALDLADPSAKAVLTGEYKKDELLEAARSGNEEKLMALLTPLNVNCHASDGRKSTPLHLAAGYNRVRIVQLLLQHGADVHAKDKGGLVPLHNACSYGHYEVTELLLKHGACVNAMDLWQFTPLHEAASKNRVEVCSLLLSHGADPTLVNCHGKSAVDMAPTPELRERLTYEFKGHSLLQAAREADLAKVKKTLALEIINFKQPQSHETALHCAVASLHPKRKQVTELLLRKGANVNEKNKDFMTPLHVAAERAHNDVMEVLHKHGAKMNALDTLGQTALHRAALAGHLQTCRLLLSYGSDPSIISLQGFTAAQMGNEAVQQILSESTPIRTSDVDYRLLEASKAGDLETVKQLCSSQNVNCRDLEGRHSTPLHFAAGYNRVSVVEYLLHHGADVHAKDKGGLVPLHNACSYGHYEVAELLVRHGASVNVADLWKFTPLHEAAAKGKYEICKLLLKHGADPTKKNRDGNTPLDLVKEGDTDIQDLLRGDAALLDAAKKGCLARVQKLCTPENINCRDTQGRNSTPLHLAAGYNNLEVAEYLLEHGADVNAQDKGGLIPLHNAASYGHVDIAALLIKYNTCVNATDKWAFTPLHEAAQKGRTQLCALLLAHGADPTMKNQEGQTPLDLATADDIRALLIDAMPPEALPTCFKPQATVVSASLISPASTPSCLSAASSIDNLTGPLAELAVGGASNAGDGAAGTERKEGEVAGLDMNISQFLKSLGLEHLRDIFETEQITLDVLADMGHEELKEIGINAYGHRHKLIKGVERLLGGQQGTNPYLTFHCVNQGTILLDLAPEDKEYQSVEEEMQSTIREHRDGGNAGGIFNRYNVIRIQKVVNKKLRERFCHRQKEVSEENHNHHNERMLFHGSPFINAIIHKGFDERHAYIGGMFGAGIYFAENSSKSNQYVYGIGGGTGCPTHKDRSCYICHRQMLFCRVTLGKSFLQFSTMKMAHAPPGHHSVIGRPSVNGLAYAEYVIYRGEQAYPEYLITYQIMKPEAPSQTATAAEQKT

[13] = Half life in rat at 3 mg/kg, iv and po; type: ADME, organism-based; set-up: dose 3 mg/kg, route oral; conditions: in vivo; how it was run: as §1
[14] = Inhibition of Cytochrome P450 at 10 uM; type: ADME
[15] = Inhibition of Tankyrase at 1 uM

T2 sequence (P09874 whole entry): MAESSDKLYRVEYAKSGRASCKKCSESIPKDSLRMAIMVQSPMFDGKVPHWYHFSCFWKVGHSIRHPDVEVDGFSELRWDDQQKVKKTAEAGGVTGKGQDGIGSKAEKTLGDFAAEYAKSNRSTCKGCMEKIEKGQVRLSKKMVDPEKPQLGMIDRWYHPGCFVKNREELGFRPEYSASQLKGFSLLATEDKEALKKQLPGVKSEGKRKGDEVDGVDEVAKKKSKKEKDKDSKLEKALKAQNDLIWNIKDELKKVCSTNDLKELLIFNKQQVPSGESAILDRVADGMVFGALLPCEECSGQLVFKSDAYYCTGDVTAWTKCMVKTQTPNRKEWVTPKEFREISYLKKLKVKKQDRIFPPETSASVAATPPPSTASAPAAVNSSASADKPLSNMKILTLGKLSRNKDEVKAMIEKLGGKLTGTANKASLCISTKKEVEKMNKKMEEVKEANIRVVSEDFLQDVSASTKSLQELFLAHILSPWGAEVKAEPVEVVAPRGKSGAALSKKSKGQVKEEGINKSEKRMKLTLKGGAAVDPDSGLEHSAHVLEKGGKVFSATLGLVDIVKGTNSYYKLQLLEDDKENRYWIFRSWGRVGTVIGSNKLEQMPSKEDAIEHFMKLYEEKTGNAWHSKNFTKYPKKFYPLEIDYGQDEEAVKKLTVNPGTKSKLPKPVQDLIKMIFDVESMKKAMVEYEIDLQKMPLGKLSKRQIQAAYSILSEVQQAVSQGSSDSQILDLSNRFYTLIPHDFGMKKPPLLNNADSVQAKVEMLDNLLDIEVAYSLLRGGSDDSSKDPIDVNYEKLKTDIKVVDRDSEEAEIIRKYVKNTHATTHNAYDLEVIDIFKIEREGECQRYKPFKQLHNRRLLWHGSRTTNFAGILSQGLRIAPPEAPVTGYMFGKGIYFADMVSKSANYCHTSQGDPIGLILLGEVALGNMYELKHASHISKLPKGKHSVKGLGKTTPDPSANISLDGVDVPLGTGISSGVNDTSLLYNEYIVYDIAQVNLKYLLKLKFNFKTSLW
T1 sequence (Q9UGN5 whole entry): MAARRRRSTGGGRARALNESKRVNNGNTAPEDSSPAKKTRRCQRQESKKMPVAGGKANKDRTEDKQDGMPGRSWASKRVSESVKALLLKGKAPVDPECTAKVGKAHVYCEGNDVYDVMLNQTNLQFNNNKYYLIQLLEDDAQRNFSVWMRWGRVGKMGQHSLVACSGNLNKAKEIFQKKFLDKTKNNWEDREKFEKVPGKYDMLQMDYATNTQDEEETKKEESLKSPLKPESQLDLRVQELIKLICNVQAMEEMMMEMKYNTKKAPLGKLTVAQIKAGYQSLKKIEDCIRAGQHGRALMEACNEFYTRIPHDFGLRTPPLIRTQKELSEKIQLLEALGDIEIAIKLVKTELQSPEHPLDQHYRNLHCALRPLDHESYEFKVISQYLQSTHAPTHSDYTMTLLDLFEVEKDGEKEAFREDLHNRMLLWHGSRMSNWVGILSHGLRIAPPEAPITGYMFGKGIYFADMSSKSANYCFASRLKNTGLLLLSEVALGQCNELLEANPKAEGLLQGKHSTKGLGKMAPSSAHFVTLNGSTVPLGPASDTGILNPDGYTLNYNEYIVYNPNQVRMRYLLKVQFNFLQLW
Voltage-gated inwardly rectifying potassium channel KCNH2, sequence (Q12809 whole entry): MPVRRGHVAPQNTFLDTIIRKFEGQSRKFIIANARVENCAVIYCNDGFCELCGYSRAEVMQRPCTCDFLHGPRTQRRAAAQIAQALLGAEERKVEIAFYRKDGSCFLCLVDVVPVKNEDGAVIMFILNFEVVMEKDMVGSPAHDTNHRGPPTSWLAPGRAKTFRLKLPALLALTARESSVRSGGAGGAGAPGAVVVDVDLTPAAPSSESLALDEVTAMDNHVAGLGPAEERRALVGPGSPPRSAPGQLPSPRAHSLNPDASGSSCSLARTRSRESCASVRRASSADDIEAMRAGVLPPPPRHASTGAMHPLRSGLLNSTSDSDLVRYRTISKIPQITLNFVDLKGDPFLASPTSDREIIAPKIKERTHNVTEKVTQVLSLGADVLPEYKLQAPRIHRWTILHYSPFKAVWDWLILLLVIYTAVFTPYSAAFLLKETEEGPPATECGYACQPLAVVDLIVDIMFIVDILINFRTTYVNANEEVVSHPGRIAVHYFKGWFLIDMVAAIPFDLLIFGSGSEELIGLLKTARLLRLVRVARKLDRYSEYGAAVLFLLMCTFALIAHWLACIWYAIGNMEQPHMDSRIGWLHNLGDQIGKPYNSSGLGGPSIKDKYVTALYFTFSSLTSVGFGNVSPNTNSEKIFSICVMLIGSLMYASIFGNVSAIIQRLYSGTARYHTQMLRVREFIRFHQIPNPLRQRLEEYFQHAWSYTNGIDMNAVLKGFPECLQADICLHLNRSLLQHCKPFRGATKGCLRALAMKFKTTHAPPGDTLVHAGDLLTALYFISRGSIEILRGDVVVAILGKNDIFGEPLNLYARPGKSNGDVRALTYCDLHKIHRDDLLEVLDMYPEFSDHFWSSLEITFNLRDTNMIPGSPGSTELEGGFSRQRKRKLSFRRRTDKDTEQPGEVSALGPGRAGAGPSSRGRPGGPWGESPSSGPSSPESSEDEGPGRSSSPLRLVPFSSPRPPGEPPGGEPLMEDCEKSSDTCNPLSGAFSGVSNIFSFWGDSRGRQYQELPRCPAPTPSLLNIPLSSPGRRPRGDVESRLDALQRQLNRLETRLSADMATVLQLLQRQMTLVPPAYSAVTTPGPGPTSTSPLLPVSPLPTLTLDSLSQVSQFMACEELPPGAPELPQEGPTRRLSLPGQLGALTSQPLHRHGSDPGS
Protein mono-ADP-ribosyltransferase PARP4, sequence (Q9UKK3 whole entry): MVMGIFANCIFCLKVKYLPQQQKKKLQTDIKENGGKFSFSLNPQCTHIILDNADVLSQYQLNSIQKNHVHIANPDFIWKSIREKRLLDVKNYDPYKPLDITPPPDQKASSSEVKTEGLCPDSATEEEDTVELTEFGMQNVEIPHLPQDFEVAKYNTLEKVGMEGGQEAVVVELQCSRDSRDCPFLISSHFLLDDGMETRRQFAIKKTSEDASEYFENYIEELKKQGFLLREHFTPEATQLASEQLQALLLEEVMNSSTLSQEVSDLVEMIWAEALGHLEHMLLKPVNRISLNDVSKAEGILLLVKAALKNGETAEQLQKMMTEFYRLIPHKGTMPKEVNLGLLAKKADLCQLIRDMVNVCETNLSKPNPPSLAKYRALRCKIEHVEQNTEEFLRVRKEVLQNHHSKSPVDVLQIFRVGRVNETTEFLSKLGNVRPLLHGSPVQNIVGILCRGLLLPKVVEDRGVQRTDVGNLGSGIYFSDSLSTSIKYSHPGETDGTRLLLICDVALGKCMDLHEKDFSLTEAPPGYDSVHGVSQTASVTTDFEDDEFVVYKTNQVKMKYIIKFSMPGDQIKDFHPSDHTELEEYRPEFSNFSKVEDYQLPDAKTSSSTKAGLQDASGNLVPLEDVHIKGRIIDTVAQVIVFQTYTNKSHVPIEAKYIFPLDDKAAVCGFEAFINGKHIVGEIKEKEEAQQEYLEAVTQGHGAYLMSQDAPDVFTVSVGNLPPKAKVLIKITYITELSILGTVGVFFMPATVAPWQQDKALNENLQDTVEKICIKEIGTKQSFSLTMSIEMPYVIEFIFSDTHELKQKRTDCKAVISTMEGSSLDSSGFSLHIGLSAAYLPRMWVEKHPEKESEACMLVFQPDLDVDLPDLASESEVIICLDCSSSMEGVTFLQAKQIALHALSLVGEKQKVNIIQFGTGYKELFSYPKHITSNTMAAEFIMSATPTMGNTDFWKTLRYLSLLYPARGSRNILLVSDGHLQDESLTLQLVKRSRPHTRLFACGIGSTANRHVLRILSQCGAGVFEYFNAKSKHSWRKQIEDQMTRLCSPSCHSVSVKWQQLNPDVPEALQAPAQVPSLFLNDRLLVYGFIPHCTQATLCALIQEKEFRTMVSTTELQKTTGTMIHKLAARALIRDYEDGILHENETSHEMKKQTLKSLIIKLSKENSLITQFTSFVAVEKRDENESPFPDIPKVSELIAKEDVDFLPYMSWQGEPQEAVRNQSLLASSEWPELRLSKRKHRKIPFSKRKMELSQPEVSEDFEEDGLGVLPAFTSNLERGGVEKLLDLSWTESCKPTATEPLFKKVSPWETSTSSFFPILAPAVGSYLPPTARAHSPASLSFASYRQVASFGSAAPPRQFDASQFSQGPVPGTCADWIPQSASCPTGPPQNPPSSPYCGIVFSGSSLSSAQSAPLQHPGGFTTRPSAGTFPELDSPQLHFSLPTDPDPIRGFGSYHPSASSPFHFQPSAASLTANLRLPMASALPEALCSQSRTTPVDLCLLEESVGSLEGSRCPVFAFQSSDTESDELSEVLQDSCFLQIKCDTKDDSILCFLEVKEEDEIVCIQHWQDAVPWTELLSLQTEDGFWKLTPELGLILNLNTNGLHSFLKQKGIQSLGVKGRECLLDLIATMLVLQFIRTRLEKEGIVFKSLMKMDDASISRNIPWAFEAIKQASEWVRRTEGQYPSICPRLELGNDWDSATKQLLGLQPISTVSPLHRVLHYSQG

SMILES	IC50 [3]	EC50 [4]	other results
O=C1CC2NCCc3cccc(c32)N1 (stereo not drawn)	–	–	inhibition [1]: inactive; inhibition [2]: inactive
O=C1NCC2c3c(cccc31)CCN2C(=O)CCn1cnc2ccccc21 (stereo not drawn)	1 nM	1600 nM	–
O=C1NCC2c3c(cccc31)CCN2C(=O)OCc1ccccc1 (stereo not drawn)	14 nM	130 nM	–
O=C1NCC2c3c(cccc31)CCN2C(=O)C1CCCC1 (stereo not drawn)	11 nM	550 nM	–
O=C1NCC2c3c(cccc31)CCN2C(=O)CN1CCC(c2ccccc2)CC1 (stereo not drawn)	0.5 nM	410 nM	–
O=C1NCC2c3c(cccc31)CCN2C(=O)Cc1cccnc1 (stereo not drawn)	1 nM	360 nM	IC50 [5]: 440 nM; Activity [6]: Not Active; bioavailability [7]: 51%; microsomal CLint [8]: 3 µL/min/mg; AUC [9]: 2.3 µM·h; Vd (Rattus norvegicus): 3 L/kg; IC50 [10]: 50 nM; IC50 [11]: 1 nM; IC50 [12]: 3500 nM; half-life [13]: 1.7 h; Activity [14]: Not Active
O=C1NCC2c3c(cccc31)CCN2C(=O)Cc1ccccc1Cl (stereo not drawn)	16 nM	900 nM	–
O=C1NCC2c3c(cccc31)CCN2C(=O)CN1CCCCC1 (stereo not drawn)	6 nM	280 nM	microsomal CLint [8]: 18 µL/min/mg
O=C1NCC2NCCc3cccc1c32 (stereo not drawn)	140 nM	–	inhibition [15]: 11%
Nc1cccc2c1CCNC2=O	0.5 nM	–	–
O=C1NCC2c3c(cccc31)CCN2C(=O)[C@@H]1CCCN1 (stereo partly drawn)	4 nM	180 nM	–
O=C1NCC2c3c(cccc31)CCN2C(=O)NCc1ccccc1 (stereo not drawn)	12 nM	690 nM	–
O=C1NCC2c3c(cccc31)CCN2C(=O)c1ccccc1Cl (stereo not drawn)	35 nM	–	–
O=C1NCC2c3c(cccc31)CCN2C(=O)c1cccc(Cl)c1 (stereo not drawn)	37 nM	–	–
COc1ccccc1CC(=O)N1CCc2cccc3c2C1CNC3=O (stereo not drawn)	27 nM	1700 nM	–
O=C1NCC2c3c(cccc31)CCN2C(=O)C1CNC1 (stereo not drawn)	1 nM	660 nM	–
O=C1NCC2c3c(cccc31)CCN2C(=O)c1cccc(C(=O)N2CCCNCC2)c1 (stereo not drawn)	50 nM	–	–
O=C(O)CCCC(=O)N1CCc2cccc3c2C1CNC3=O (stereo not drawn)	15 nM	5000 nM	–
O=C1NCC2c3c(cccc31)CCN2Cc1ccccc1 (stereo not drawn)	190 nM	5200 nM	–
O=C1NCC2c3c(cccc31)CCN2C(=O)CCc1ccccc1 (stereo not drawn)	4 nM	350 nM	–
O=C1NCC2c3c(cccc31)CCN2C(=O)Cc1ccc(Br)cc1 (stereo not drawn)	7 nM	200 nM	–
CC(=O)N1CCC[C@H]1C(=O)N1CCc2cccc3c2C1CNC3=O (stereo partly drawn)	14 nM	2800 nM	–
CN1CCN(CC(=O)N2CCc3cccc4c3C2CNC4=O)CC1 (stereo not drawn)	97 nM	3500 nM	–

SMILES	IC50 [3]	EC50 [4]	other results
COc1cccc(CC(=O)N2CCc3cccc4c3C2CNC4=O)c1 (stereo not drawn)	5 nM	1200 nM	–
O=C1NCC2c3c(cccc31)CCN2C(=O)Cc1cccc(Cl)c1 (stereo not drawn)	5 nM	1100 nM	–
O=C1NCC2c3c(cccc31)CCN2C(=O)Cc1ccc(Cl)cc1 (stereo not drawn)	5 nM	650 nM	–
O=C1NCC2c3c(cccc31)CCN2C(=O)c1ccc(Cl)cc1 (stereo not drawn)	7 nM	260 nM	–
COc1ccc(CC(=O)N2CCc3cccc4c3C2CNC4=O)cc1 (stereo not drawn)	6 nM	160 nM	–
CCN(CC)Cc1ccc(C(=O)N2CCc3cccc4c3C2CNC4=O)cc1 (stereo not drawn)	13 nM	310 nM	–
N#Cc1ccc(CC(=O)N2CCc3cccc4c3C2CNC4=O)cc1 (stereo not drawn)	9 nM	200 nM	–
O=C1NCC2c3c(cccc31)CCN2C(=O)Cc1ccccn1 (stereo not drawn)	13 nM	230 nM	–
O=C1NCC2c3c(cccc31)CCN2C(=O)C1CCNC1 (stereo not drawn)	1 nM	3200 nM	–
O=C1NCC2c3c(cccc31)CCN2S(=O)(=O)Cc1ccccc1 (stereo not drawn)	83 nM	2700 nM	–
O=C1NCC2c3c(cccc31)CCN2C(=O)CN1CCN(c2ccccc2)CC1 (stereo not drawn)	11 nM	440 nM	–
O=C1NCC2c3c(cccc31)CCN2C(=O)c1ccc(C(=O)N2CCCNCC2)cc1 (stereo not drawn)	130 nM	–	–
O=C1NCC2c3c(cccc31)CCN2C(=O)CCc1cnccn1 (stereo not drawn)	6 nM	330 nM	IC50 [5]: 660 nM; Activity [6]: Not Active; microsomal CLint [8]: 24 µL/min/mg; Vd (Rattus norvegicus): 2 L/kg; IC50 [10]: 70 nM; IC50 [11]: 1 nM; IC50 [12]: 2000 nM; half-life [13]: 1.2 h; Activity [14]: Not Active
Cn1cc(CCC(=O)N2CCc3cccc4c3C2CNC4=O)cn1 (stereo not drawn)	14 nM	420 nM	–
CN(C)C(=O)CCC(=O)N1CCc2cccc3c2C1CNC3=O (stereo not drawn)	9 nM	2800 nM	–
O=C1NCC2c3c(cccc31)CCN2C(=O)Oc1ccccc1 (stereo not drawn)	9 nM	1400 nM	–
O=C1NCC2c3c(cccc31)CCN2C(=O)Cc1ccc(OCc2ccccc2)cc1 (stereo not drawn)	16 nM	580 nM	–
Cc1c(CC(=O)N2CCc3cccc4c3C2CNC4=O)sc2ccccc12 (stereo not drawn)	13 nM	1300 nM	–
O=C1NCC2c3c(cccc31)CCN2C(=O)c1ccccc1 (stereo not drawn)	4 nM	840 nM	–
O=C1NCC2c3c(cccc31)CCN2C(=O)Nc1ccccc1 (stereo not drawn)	11 nM	1100 nM	–
O=C1NCC2c3c(cccc31)CCN2C(=O)Cc1ccncc1 (stereo not drawn)	10 nM	4600 nM	–
O=C1NCC2c3c(cccc31)CCN2C(=O)Cc1ccccc1 (stereo not drawn)	8 nM	230 nM	–
Cc1csc(CC(=O)N2CCc3cccc4c3C2CNC4=O)n1 (stereo not drawn)	6 nM	2900 nM	–
